According to ChEMBL document CHEMBL1153481, “Chromane derivatives of small aromatic molecules: Chemoenzymatic synthesis and growth inhibitory activity on human tumor cell line LoVo WT” (Bioorg Med Chem, 2009):
Activity calls are given as the source filed them. The rule behind the calls is not given here.

What was measured:
Type in all cases: functional, cell-based
LoVo [1] = assay: Cytotoxicity against human wild type LoVo cells after 48 hrs by MTS assay
Method in brief: (§1)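 LoVo WT human colon adenocarcinoma cells grown in D-MEM F12 with 10% FBS, penicillin/streptomycin, 37 °C, 5% CO2. Seeded 1 × 10^4 cells/well, medium replaced after 1 day with exposure medium containing test agents (0.1–300 µM; DMSO 0.3% or less). After 1–3 day exposure, MTS/PMS added for 2 h at 37 °C; formazan absorbance read at 490 nm. Viability expressed relative to DMSO-only controls.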

LoVo [2] = assay: Induction of apoptosis in human wild type LoVo cells assessed as increase in hyplodiploid cells after 24 hrs by flow cytometry
Method in brief: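 Apoptosis measured in LoVo WT cells after 24 h exposure as the percentage of hypodiploid cells (loss of fragmented DNA), determined by flow cytometry.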

LoVo [3] = assay: Cytotoxicity against human wild type LoVo cells after 24 hrs by MTS assay; method in brief: as §1
LoVo [4] = assay: Cytotoxicity against human wild type LoVo cells at 100 uM after 24 hrs by MTS assay; method in brief: as §1

| Compound | IC50 (LoVo [1]) | Activity (LoVo [2]) | IC50 (LoVo [3]) | Activity (LoVo [4]) |
| --- | --- | --- | --- | --- |
| CC1(C)CCc2c(ccc3cc(O)ccc23)O1 | 27.4 µM | Active | 34.5 µM | – |
| CC1(C)CCc2c(ccc3c4c(ccc23)OC(C)(C)CC4)O1 | 395 µM | inactive | 258 µM | – |
| Oc1ccc2cc(O)ccc2c1 | – | inactive | – | – |
| CC1(C)CCc2cc(CCO)ccc2O1 | – | – | – | inactive |
